Results: publication PMC7717682 (Journal of Enzyme Inhibition and Medicinal Chemistry, 2020)
Read-outs that look alike come from different tables or passages of the source.

What was measured:
[1] = target: T1, Escherichia coli GUS (EcGUS) (Escherichia coli, UniProt P05804); assay: EcGUS inhibition assay; type: biochemical; conditions: for inhibition at 100 µM: read-out: percentage inhibition rate of EcGUS; for percentage inhibition rate of EcGUS: compounds at 100 μM, pNPG as substrate
[2] = target: T1, Escherichia coli GUS (EcGUS); assay: Inhibition kinetics; type: biochemical; conditions: pNPG as substrate; for type of inhibition of EcGUS: Lineweaver-Burk plot
In short: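 Recombinant EcGUS was expressed in E. coli BL21(DE3) carrying pET28a-EcGUS. The enzyme hydrolysed pNPG, and activity was read as para-nitrophenyl released. Test compound stocks were 10 mM in DMSO. pNPG and inhibitor concentrations were varied. Inhibition type came from where the regression lines intercept on Lineweaver-Burk plots, and Ki was then calculated. Runs were in triplicate, repeated twice, reported as mean ± SD.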

[3] = read-out: IC50 against EcGUS, pNPG 250 µM, PBS pH 7.4, 37 °C, 30 min

T1 sequence (P05804 whole entry): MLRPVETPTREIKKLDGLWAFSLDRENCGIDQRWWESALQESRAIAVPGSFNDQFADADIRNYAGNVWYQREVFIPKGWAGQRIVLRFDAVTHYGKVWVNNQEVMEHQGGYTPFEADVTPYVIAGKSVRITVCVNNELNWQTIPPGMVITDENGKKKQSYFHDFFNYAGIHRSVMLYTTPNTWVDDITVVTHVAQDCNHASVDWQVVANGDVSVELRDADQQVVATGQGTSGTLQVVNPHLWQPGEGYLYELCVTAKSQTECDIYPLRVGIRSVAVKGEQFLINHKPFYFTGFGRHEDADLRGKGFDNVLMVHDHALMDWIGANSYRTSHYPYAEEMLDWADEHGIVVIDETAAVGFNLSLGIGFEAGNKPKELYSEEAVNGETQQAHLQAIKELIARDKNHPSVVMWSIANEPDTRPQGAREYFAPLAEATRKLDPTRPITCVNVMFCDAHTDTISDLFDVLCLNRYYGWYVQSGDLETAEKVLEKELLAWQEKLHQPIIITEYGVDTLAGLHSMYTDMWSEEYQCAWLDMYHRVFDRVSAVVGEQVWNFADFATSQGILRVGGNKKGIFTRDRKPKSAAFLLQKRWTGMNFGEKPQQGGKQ

Row | Compound | IC50 [1] | inhibition at 100 µM [1] | type of inhibition of EcGUS [2] | percentage inhibition rate of EcGUS [1] | IC50 [1, 3] | Ki ([2]; read-out: Ki (inhibition constant) against EcGUS)
1 | C[C@@H]1O[C@@H](O[C@@H]2[C@@H](O)[C@H](OCCc3ccc(O)c(O)c3)O[C@H](CO)[C@H]2OC(=O)/C=C/c2ccc(O)c(O)c2)[C@H](O)[C@H](O)[C@H]1O [acteoside] | 3.2 µM | 88 ± 2.2% | mixed-type | – | – | –
2 | CCOC(=O)/C=C/c1ccc(O)c(O)c1 [CAEE, caffeic acid ethyl ester] | – | – | competitive | 97.1 ± 0.2% | 7 µM | 2.7 µM
3 | C[C@@H]1O[C@@H](O[C@@H]2[C@@H](O)[C@H](OCCc3ccc(O)c(O)c3)O[C@H](COC(=O)/C=C/c3ccc(O)c(O)c3)[C@H]2O)[C@H](O)[C@H](O)[C@H]1O [isoacteoside] | 8.8 µM | 77% | mixed-type | – | – | –
4 | acetylacteoside | – | – | mixed-type | – | – | –
5 | COc1ccc(CCO[C@@H]2O[C@H](CO[C@@H]3OC[C@H](O)[C@H](O)[C@H]3O)[C@@H](OC(=O)/C=C/c3ccc(O)c(OC)c3)[C@H](O[C@@H]3O[C@@H](C)[C@H](O)[C@@H](O)[C@H]3O)[C@H]2O)cc1O [angoroside C] | – | – | – | – | > 100 µM | –
6 | COc1ccc(CCO[C@@H]2O[C@H](CO)[C@@H](OC(=O)/C=C/c3ccc(O)c(OC)c3)[C@H](O[C@@H]3O[C@@H](C)[C@H](O)[C@@H](O)[C@H]3O)[C@H]2O)cc1O [martynoside] | – | – | mixed-type | – | 14.3 µM | –
7 | C[C@@H]1O[C@@H](OC[C@H]2O[C@@H](OCCc3ccc(O)c(O)c3)[C@H](O)[C@@H](OC(=O)/C=C/c3ccc(O)c(O)c3)[C@@H]2O)[C@H](O)[C@H](O)[C@H]1O [isoforsythiaside] | – | – | mixed-type | – | 7.6 µM | –
8 | O=C(O)[C@@H](O)[C@H]1OC(=O)[C@H](O)[C@H]1O [DSL, D-glucaric acid-1,4-lactone, reference compound] | – | – | – | 48.7 ± 1.2% | 67.1 µM | –
9 | C[C@@H]1O[C@@H](OC[C@H]2O[C@@H](OCCc3ccc(O)c(O)c3)[C@H](OC(=O)/C=C/c3ccc(O)c(O)c3)[C@@H](O)[C@@H]2O)[C@H](O)[C@H](O)[C@H]1O [forsythoside H] | – | – | – | – | 22.2 µM | –
